Screening results from PubChem BioAssay.
Compounds with a hit are over-represented: about 3% of the library has one in this group of screens.
Granule exo inh = lytic granule exocytosis inhibition | inhibition, % at 10 µM | AID 651702 | TALL-104 LAMP-1 surface exposure, flow cytometry; cells stimulated with thapsigargin and PMA | hit rate 0.66% among 360,000;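 active = inhibition above about 55%, limit read from the data; inconclusive = no clear call, values can overlap the other calls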
HNF4A DNA FP = change in binding of human HNF4 alpha to DNA. HNF4a-FITC DNA binding, fluorescence polarization, 1 h. activity change, % at 10 µM. hit rate 0.3% among 360,000; in the data active = activity change above about 30%, passing the limit was not always enough
Target sequence (P41235 whole entry, looked up): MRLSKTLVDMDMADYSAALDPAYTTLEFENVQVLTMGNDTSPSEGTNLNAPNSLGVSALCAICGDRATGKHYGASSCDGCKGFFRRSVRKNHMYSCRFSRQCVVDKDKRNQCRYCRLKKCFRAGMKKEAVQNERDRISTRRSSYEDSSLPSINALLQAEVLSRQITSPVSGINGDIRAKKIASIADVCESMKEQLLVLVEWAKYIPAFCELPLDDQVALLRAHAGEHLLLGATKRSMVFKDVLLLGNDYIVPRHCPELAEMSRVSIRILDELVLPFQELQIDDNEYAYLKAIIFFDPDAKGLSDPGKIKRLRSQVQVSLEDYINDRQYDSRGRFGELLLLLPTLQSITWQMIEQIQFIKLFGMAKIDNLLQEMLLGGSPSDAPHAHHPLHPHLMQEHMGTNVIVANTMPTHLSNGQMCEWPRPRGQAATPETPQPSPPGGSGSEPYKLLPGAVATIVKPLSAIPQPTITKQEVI
Myeloid diff 2 = myeloid differentiation induction. ER-HoxA9 myeloid progenitors, lysozyme-GFP differentiation, flow cytometry. calls only at 10 µM. hit rate 1% among 360,000;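 active = normalized GFP-positive differentiation at or above the plate's own cutoff, the solvent-only control mean plus 3 SD; inconclusive = no clear call, values can overlap the other calls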;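 also: cells exposed to compound for four days before flow analysis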
SENP1 inh = inhibitors of human SENP1 SUMO protease catalytic domain. inhibition, % at 10 µM. hit rate 0.21% among 360,000. recombinant SENP1 catalytic domain, CyPet-SUMO1-YPet FRET cleavage. AID 624204;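 active = inhibition at least 30% at 10 µM, raw YFP signal under a set limit, fluorescence ratio 0.5 to 1.5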;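 also: 0% = enzyme with DMSO and 100% = no enzyme wells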
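Assay system: hSENP1 catalytic domain, recombinant. Amount: SENP1 enzyme, 20 pM final. Schedule: 50 min reaction, RT, dark. Technique: FRET, CFP and YFP emission. Control set: no-enzyme wells low, DMSO-plus-enzyme wells high control.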
Pemphigus Ab inh = blocks pemphigus antibody binding to human desmoglein-3; AID 588358; binding (percent of control), % at 10 µM; P32926; hit rate 0.48% among 310,000; DSG3-coupled beads, scFv-anti-DSG3-GFP binding, flow cytometry; hits give low values;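 active = binding more than 3 SD below its plate's average and above zero; inconclusive = below that plate limit but binding exactly zero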;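 also: hits lower antibody fragment binding to DSG3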
H9c2 protect = modulators protecting cardiomyocytes from myocardial damage; H9c2 cardiomyocytes, H2O2 injury protection, ATPLite, 2 h; protection from H2O2 cell death, % at 20 µM; hit rate 0.63% among 360,000;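 active = compounds giving at least 50% protection of heart cells from peroxide-induced death in the single-dose screen, raw or plate-pattern-corrected value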;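 also: 0% = DMSO wells with peroxide and 100% = DMSO wells without peroxide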
Starred values were filed as active, the others as inactive; i = inactive; ? = inconclusive; . = no result given; + = active, no number.

SMILES	Granule exo inh	HNF4A DNA FP	Myeloid diff 2	SENP1 inh	Pemphigus Ab inh	H9c2 protect
Cc1cc(C)nc(NS(=O)(=O)c2ccc(NC(=O)c3ccco3)cc2)n1	2.6	3.4	i	3.4	.	3.1
CNC(=O)/C(C#N)=C/c1cn(CC(=O)OC)c2ccccc12	-6.9	-1.8	i	-7.1	113.1	3.6
O=C(Nc1cccc(Cl)c1)c1nc[nH]c1C(=O)NCCCCNC(=O)c1[nH]cnc1C(=O)Nc1cccc(Cl)c1	-3.7	4.1	i	0.7	85.2	74.5*
FC(F)(F)c1cccc(OCC2CNC(=S)O2)c1 (centres undefined)	-8.7	0.7	i	0.8	94.2	-3.5
Cc1c(NC(=O)C(Sc2ccccc2)c2ccccc2)cccc1[N+](=O)[O-] (centres undefined)	59.3*	-1.2	i	1.7	111.8	-11.4
CCN(CC)CCNC(=O)CCc1nn(C)c(=O)c2ccccc12	0.0	1.4	i	0.1	105.6	13.5
CCOC(=O)C(=N/O)/C(C)=N/NC(=O)C(=O)Nc1cc(Cl)ccc1Cl	77.9*	0.3	i	0.1	.	10.5
CCC/C(C#Cc1ccc(N(C)C)cc1)=C1/c2ccccc2C(=O)N1c1ccccc1	3.9	94.8	+	-22.2	173.2	-5.1
O=C(C(=O)N1CCC(c2ccccc2)CC1)c1ccc(F)c(F)c1	-5.5	4.7	i	2.2	.	.
Cc1ccc(OCCOC(=O)CCc2nc3ccccc3c(=O)[nH]2)cc1	2.6	-0.6	i	-1.3	100.1	54.6*
Cc1c(CCOC(=O)C23CC4CC(CC(C4)C2)C3)sc[n+]1CC#N	2.9	1.1	i	1.5	97.8	-18.2
CC(C)c1ccc(C(=O)Nc2ccc(N3CCOCC3)cc2)cc1	1.4	4.2	+	-0.3	102.0	-3.7
CCN(CC)CCn1c(=N)n(CCO)c2ccccc21	-1.6	0.7	i	2.2	91.4	11.2
Cc1nc2c(ncn2-c2ccccc2)c(=O)n1NC(=O)CN1CCCCC1	7.3	1.6	i	-1.4	96.2	3.0
CS(=O)(=O)c1nc(S(=O)(=O)c2ccc(Cl)cc2)c(N2CCC3(CC2)OCCO3)s1	2.1	1.7	i	1.2	99.2	10.1
COc1ccc(F)cc1CN1CCN(C(=O)c2ccc(S(=O)(=O)N3CCCCCC3)cc2)CC1	2.2	0.6	i	-3.1	92.8	-1.5
CCOc1ccc(CCn2c(-c3ccco3)nc3ccccc3c2=O)cc1OCC	1.1	-1.7	i	3.4	102.1	103.5*
Cc1cc(C)n(-c2ccn(Cc3ccc(Cl)cc3Cl)c(=O)n2)n1	2.2	0.8	+	0.1	112.3	2.7
Cc1ccccc1NC(=O)Cc1nc(COC(=O)c2ccc(S(C)(=O)=O)c([N+](=O)[O-])c2)cs1	2.9	-0.6	+	-1.0	98.1	-24.4
COc1ccc(C(=O)NCC(=O)N2CCN(c3ncccn3)CC2)cc1OC	-4.5	-1.4	i	0.3	97.5	4.2
CC1CCN(c2ccc(NC(=O)c3cccnc3)cc2)CC1	0.2	12.9	+	5.4	118.5	-1.4
NC(c1ccccc1)c1csc(NC(=O)Nc2cccc(Cl)c2)n1 (centres undefined)	-5.8	1.3	i	2.7	.	-7.1
COc1ccccc1N1CCN(C(=O)c2ccc3nc(-c4ccco4)c(-c4ccco4)nc3c2)CC1	-1.4	0.5	i	-23.8	.	63.5*
C=CC(=O)N1C/C(=C/c2ccc(Cl)cc2)C(=O)/C(=C\c2ccc(Cl)cc2)C1	86.5*	-4.3	?	-4.2	.	-15.5
Cn1c(-c2ccc(Cl)cc2)cnc1N	0.8	0.1	i	1.0	99.0	69.2*
SMILES	Granule exo inh	HNF4A DNA FP	Myeloid diff 2	SENP1 inh	Pemphigus Ab inh	H9c2 protect
CC1(C)CN(C2CCCCC2)C(=O)[C@H]1CC(=O)Nc1ccccc1	-5.8	1.2	i	0.1	100.1	12.9
O=C(CC(=O)c1ccccc1)Nc1ccc(Cl)cc1	10.1	41.8*	i	1.1	94.8	-4.0
CC(=Nc1ccccc1)C1=C(O)C(Cc2ccc(O)cc2)NC1=O (centres undefined)	2.9	-3.1	?	0.6	.	-2.1
CCN1C(=O)/C(=C\C=C2/C=CC=CN2CC)SC1=S	-1.6	136.2*	i	7.5	124.7	-4.9
CCn1c(SCC(=O)NCc2ccccc2)nnc1C(CO)NC(=O)c1ccccc1 (centres undefined)	2.7	-0.6	i	3.8	103.1	-1.5
COC(=O)[C@@]1(Cc2ccccc2)[C@H]2C(=O)N(C)C(=O)[C@H]2[C@H]2CN=C(SCC3CC3)N21	-1.9	-0.1	i	1.5	106.5	12.4
COc1ccc(S(=O)(=O)N2CCN(Cc3ccc4c(c3)OCO4)CC2)cc1F	4.2	-1.9	i	-0.3	107.9	-5.5
Cc1ccc(C(c2c(C)n(C)n(-c3ccccc3)c2=O)c2c(C)n(C)n(-c3ccccc3)c2=O)s1	0.3	1.4	i	0.9	99.0	59.2*
O=C1/C(=C/c2ccccc2[N+](=O)[O-])COc2ccccc21	83.8*	0.1	.	0.4	106.2	1.9
CCC(Oc1ccccc1)C(=O)Nc1ccccc1C(=O)N1CCN(C)CC1 (centres undefined)	0.7	1.2	i	1.0	.	7.1
O=[N+]([O-])c1cc(S(=O)(=O)Oc2ccccc2)ccc1Cl	80.2*	3.0	?	2.3	.	-14.4
COc1ccc(C(=O)NN=C2CCCC2)cc1	-4.1	-2.1	+	-0.9	98.7	2.7
CC(C)Oc1ccc(C(=O)Nc2ccc(NC(=O)c3ccco3)c(Cl)c2)cc1	-2.5	4.2	i	0.7	54.1*	-9.0
Cc1ccc(NS(=O)(=O)c2cc([N+](=O)[O-])ccc2NNC(=S)Nc2cccc(Cl)c2)c(C)c1	0.3	29.8	i	54.4*	99.5	-16.9
OC(COC(c1ccc(Cl)cc1)c1ccc(Cl)cc1)CN1CCCC1 (centres undefined)	1.1	-4.3	i	1.0	114.7	2.5
COc1ccc(CNCCC(c2ccc(OC(C)C)cc2)C(C)C)cc1OC (centres undefined)	14.6	-0.9	i	0.1	103.0	-20.1
COc1ccc(O)c(C2=Nc3ccccc3N=C(c3ccco3)C2)c1	-5.9	0.8	.	9.8	109.3	-0.4
C=C1/C=C(\C)C(C)(O)CC(O)CC(=O)C(O)C(O)C(C)CC(C)OC(=O)/C(C)=C/CC/C=C/C(OC)C(O)CC(C)C1 (centres undefined)	8.9	-2.2	i	1.9	101.7	16.0
